According to ChEMBL document CHEMBL4402565, “α-Ketoamides as Broad-Spectrum Inhibitors of Coronavirus and Enterovirus Replication: Structure-Based Design, Synthesis, and Activity Assessment” (J Med Chem, 2020):

Legend:
[1] = Inhibition of human coronavirus NL63 M protease using Dabcyl-KTSAVLQ-SGFRKM-E(Edans)-NH2 as substrate incubated for 10 mins by fluorospectrometry
Outline: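 0.5 μM final HCoV-NL63 Mpro preincubated 10 min at 37 °C with inhibitor (0–100 μM) in pH 7.3 Tris buffer (100 mM NaCl, 1 mM EDTA, 1 mM DTT). Cleavage of 20 μM Dabcyl-KTSAVLQ↓SGFRKM-E(Edans)-NH₂ followed by fluorescence at 460 nm with 360 nm excitation. IC50 from triplicate measurements, mean ± SD.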

[2] = Inhibition of Enterovirus A71 protease 3C using DabcylKEALFQ-GPPQF-E(Edans)-NH2 as substrate incubated for 10 mins by fluorospectrometry
Outline: (§1)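 FRET cleavage assay in 20 mM Tris-HCl, 100 mM NaCl, 1 mM EDTA, 1 mM DTT, pH 7.3. Final enzyme 2 μM for CVB3 3Cpro or 3 μM for EV-A71 3Cpro, preincubated with inhibitor (0–100 μM) for 10 min at 37 °C. Reaction started with 20 μM final Dabcyl-KEALFQ↓GPPQF-E(Edans)-NH₂. Edans dequenching read at ex 360/em 460 nm. Triplicate, mean ± SD.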

[3] = Inhibition of […] protease 3C using DabcylKEALFQ-GPPQF-E(Edans)-NH2 as substrate incubated for 10 mins by fluorospectrometry; design: species or system Coxsackievirus; outline: as §1
[4] = Inhibition of SARS coronavirus M protease using Dabcyl-KTSAVLQ-SGFRKM-E(Edans)-NH2 as substrate incubated for 10 mins by fluorospectrometry; design: species or system Severe acute respiratory syndrome-related coronavirus
Outline: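 FRET cleavage assay with 0.5 µM recombinant SARS-CoV Mpro (authentic termini) in 20 mM Tris-HCl, 100 mM NaCl, 1 mM EDTA, 1 mM DTT, pH 7.3. Enzyme was preincubated with inhibitor (0–100 µM) for 10 min at 37 °C, then 20 µM final substrate was added. Fluorescence was read at ex 360/em 460 nm. Triplicate, mean ± SD; IC50 from curve fitting.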

Enterovirus A71 [5] = experiment: Antiviral activity against Enterovirus A71 infected in HuH7 cells expressing T7 RNA polymerase assessed as reduction in viral RNA replication incubated for 24 hrs by luciferase reporter gene assay; assay type: functional, organism-based; details: Enterovirus A, Huh-7, 24 h
Outline: (§2)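 Huh-T7 cells (DMEM, 2 mM glutamine, penicillin/streptomycin, 10% FCS growth or 2% maintenance, G-418 400 μg·mL⁻¹) transfected with enteroviral replicon. Compound added in growth medium at 40 μM for screening or 0, 1.25, 2.5, 5, 10, 20, 40 μM for EC50. After 24 h, cells lysed and luciferase activity read. Triplicate or quadruplicate, mean ± SD.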

[6] = Cytotoxicity against human HeLa Rh cells assessed as reduction in cell viability incubated for 3 days by MTS assay; assay type: cell-based
Enterovirus A71 [7] = experiment: Antiviral activity against Enterovirus A71 infected in RD cells assessed as reduction in virus-induced cytopathic effect incubated for 3 days by MTS assay; assay type: functional, organism-based; details: Enterovirus A, 72 h
Outline: (§3)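 CPE reduction assay. RD (EV-A71) or HeLa Rh (EV-D68, HRV) cells seeded 24 h earlier in medium with 2% FCS; HRV2/HRV14 medium contained 30 mM MgCl₂. Serial compound dilutions added with virus. At 3 days post infection, 5% MTS added for 1 h at 37 °C and OD498 read. EC50 taken as 50% protection versus controls by logarithmic interpolation; morphology also checked microscopically.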

[8] = Cytotoxicity against human RD cells assessed as reduction in cell viability incubated for 3 days by MTS assay; assay type: cell-based
rhinovirus A2 = experiment: Antiviral activity against Human rhinovirus 2 infected in HeLa Rh cells assessed as reduction in virus-induced cytopathic effect incubated for 3 days by MTS assay; assay type: functional, organism-based; details: Rhinovirus A, 72 h; outline: as §3
SARS-CoV [9] = experiment: Antiviral activity against SARS coronavirus infected in Vero E6 cells assessed as reduction in virus-induced cytopathic effect incubated for 2 days by non-radioactive cell proliferation assay; assay type: functional, organism-based; details: Severe acute respiratory syndrome-related coronavirus, Vero C1008, 48 h
[10] = Therapeutic index, ratio of CC50 for human HeLa Rh cells to EC50 for Human rhinovirus 14 infected in human HeLa Rh cells; assay type: toxicity, cell-based; details: read-out: Ratio CC50/EC50
SARS-CoV [11] = experiment: Antiviral activity against SARS coronavirus infected in HuH7 cells expressing T7 RNA polymerase assessed as reduction in viral RNA replication incubated for 24 hrs by luciferase reporter gene assay; assay type: functional, organism-based; details: Severe acute respiratory syndrome-related coronavirus, Huh-7, 24 h
Outline: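 SARS-CoV replicon (DNA-launched, Renilla luciferase reporter) was transfected into Huh-T7 cells at 80–90% confluency. Compound at 0, 1.25, 2.5, 5, 10, 20 or 40 µM in growth medium was added after transfection. At 24 h, cells were lysed and luciferase activity measured. Runs were in triplicate or quadruplicate, reported as mean ± SD.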

[12] = Cytotoxicity against human HuH7 cells expressing T7 RNA polymerase assessed as reduction in cell viability incubated for 2 days by non-radioactive cell proliferation assay; assay type: cell-based, Huh-7
[13] = Antiviral activity against […] infected in HuH7 cells expressing T7 RNA polymerase assessed as reduction in virus-induced cytopathic effect incubated for 2 days by non-radioactive cell proliferation assay; assay type: functional, organism-based; details: B3, Huh-7, 48 h
[14] = test system: Middle East respiratory syndrome-related coronavirus; experiment: Antiviral activity against Middle East respiratory syndrome coronavirus infected in HuH7 cells expressing T7 RNA polymerase assessed as reduction in virus-induced cytopathic effect incubated for 2 days by non-radioactive cell proliferation assay; assay type: functional, organism-based; details: Huh-7, 48 h
[15] = test system: Middle East respiratory syndrome-related coronavirus; experiment: Antiviral activity against Middle East respiratory syndrome coronavirus infected in Vero cells assessed as reduction in virus-induced cytopathic effect incubated for 3 days by non-radioactive cell proliferation assay; assay type: functional, organism-based; details: 72 h
rhinovirus B14 = experiment: Antiviral activity against Human rhinovirus 14 infected in HeLa Rh cells assessed as reduction in virus-induced cytopathic effect incubated for 3 days by MTS assay; assay type: functional, organism-based; details: Rhinovirus B, 72 h; outline: as §3
[16] = Therapeutic index, ratio of CC50 for human HeLa Rh cells to EC50 for Human rhinovirus 2 infected in human HeLa Rh cells; assay type: toxicity, cell-based; details: read-out: Ratio CC50/EC50
[17] = Antiviral activity against […] infected in HuH7 cells expressing T7 RNA polymerase assessed as reduction in viral RNA replication incubated for 24 hrs by luciferase reporter gene assay; assay type: functional, organism-based; details: B3, Huh-7, 24 h; outline: as §2
[18] = Therapeutic index, ratio of CC50 for human HeLa Rh cells to EC50 for Enterovirus D68 infected in human HeLa Rh cells; assay type: toxicity, cell-based; details: read-out: Ratio CC50/EC50
Human coronavirus 229E = experiment: Antiviral activity against Human coronavirus 229E infected in HuH7 cells expressing T7 RNA polymerase assessed as reduction in virus-induced cytopathic effect incubated for 48 hrs by Alamar blue based assay; assay type: functional, organism-based; details: Huh-7, 48 h
enterovirus D68 = experiment: Antiviral activity against Enterovirus D68 infected in HeLa Rh cells assessed as reduction in virus-induced cytopathic effect incubated for 3 days by MTS assay; assay type: functional, organism-based; details: Enterovirus D, 72 h; outline: as §3

Compound	IC50 [1] [µM]	IC50 [2] [µM]	IC50 [3] [µM]	IC50 [4] [µM]	EC50 (Enterovirus A71 [5]) [µM]	CC50 at 72 h [6] [µM]	EC50 (Enterovirus A71 [7]) [µM]	CC50 at 72 h [8] [µM]	EC50 (rhinovirus A2) [µM]	EC50 (SARS-CoV [9]) [µM]	EC50 (SARS-CoV [11]) [µM]	CC50 at 48 h [12] [µM]	EC50 [13] [µM]	EC50 [14] [µM]	EC50 [15] [µM]	EC50 (rhinovirus B14) [µM]	EC50 [17] [µM]	EC50 (Human coronavirus 229E) [µM]	also measured
CCCC[C@H](NC(=O)/C=C/c1ccccc1)C(=O)N[C@@H](C[C@@H]1CCNC1=O)C(=O)C(=O)NCc1ccccc1	> 50	3.24	5.2	8.5	> 20														
O=C(/C=C/c1ccccc1)N[C@@H](CC1CCC1)C(=O)N[C@@H](C[C@@H]1CCNC1=O)C(=O)C(=O)NCc1ccccc1	3.43	10.8	4.78	1.44	20	65	41	100	3.7	7	6.7	124	10.4	0.02	9.8	4.2	4.3		selectivity ratio [10]: > 15; selectivity ratio [16]: > 15; selectivity ratio [18]: > 15
CC(C)C[C@H](NC(=O)/C=C/c1ccccc1)C(=O)N[C@@H](C[C@@H]1CCNC1=O)C(=O)C(=O)NCc1ccccc1	1.08	13.8	3.82	0.33	> 10	103	72	115	8.9	14.2	7.2	> 188	24	0.0046	9.2	13.4	> 10	0.6	EC50 (enterovirus D68): 4.44 µM
O=C(/C=C/c1ccccc1)N[C@@H](Cc1ccc(F)cc1)C(=O)N[C@@H](C[C@@H]1CCNC1=O)C(=O)C(=O)NCc1ccccc1	> 50	2.32	8.69		> 20														
O=C(/C=C/c1ccccc1)N[C@@H](CC1CCCC1)C(=O)N[C@@H](C[C@@H]1CCNC1=O)C(=O)C(=O)NCc1ccccc1	5.41	4.73	1.93	1.27	8.9	33.2	4.2	30.8	0.51	4.9	3.6	47.5	8.1	0.007	11.1	0.42	5.1	2.5	
O=C(/C=C/c1ccccc1)N[C@@H](CC1CCCCC1)C(=O)N[C@@H](C[C@@H]1CCNC1=O)C(=O)C(=O)NCc1ccccc1	12.3	1.69	0.95	0.71	6.95	10.9	3.7	17.3	0.64	2.1	1.4	43	2.77	0.0004	5	0.7	2.35	1.8	selectivity ratio [10]: > 15; selectivity ratio [16]: > 15; EC50 (enterovirus D68): 0.48 µM; selectivity ratio [18]: > 15
O=C(/C=C/c1ccccc1)N[C@H](C(=O)N[C@@H](C[C@@H]1CCNC1=O)C(=O)C(=O)NCc1ccccc1)C1CC1	11.5	> 30	15.4	6.27															
O=C(/C=C/c1ccccc1)N[C@@H](CC1CC1)C(=O)N[C@@H](C[C@@H]1CCNC1=O)C(=O)C(=O)NCc1ccccc1	1.37	18.5	4.25	0.24	> 20	103	46	106	3.8	18.4	1.9	> 189	10.4	0.08	10.9	5.5	18	1.3	
CC(C)(C)OC(=O)N[C@@H](C[C@@H]1CCNC1=O)C(=O)C(=O)NCc1ccccc1	> 50	> 50	> 50		> 10						> 40						> 10		
C#CC[C@H](NC(=O)/C=C/c1ccccc1)C(=O)N[C@@H](C[C@@H]1CCNC1=O)C(=O)C(=O)NCc1ccccc1	17.4	8.5	8.93	10.7							> 20								
